Test results as given in ChEMBL document CHEMBL1140809, “Design, synthesis, and biological evaluation of human sialidase inhibitors. Part 1: selective inhibitors of lysosomal sialidase (NEU1)” (Bioorg Med Chem Lett, 2008).

What was measured:
Format in all cases: cell-based
Sialidase-1 = Sialidase-1 (Homo sapiens, UniProt Q99519); assay: Inhibition of human NEU1 expressed in HEK293 cells
Outline: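 Homogenates of HEK-293 cells transiently co-transfected with full-length human NEU1 cDNA plus protective protein cDNA. Substrate: 4MU-NeuAc. One unit (nmol/h) of enzyme incubated 30–60 min. Each compound tested at four concentrations (0.05, 0.1, 0.5, 1). IC50 derived by non-linear regression of concentration–inhibition curves.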

Sialidase-3 = target: T1, Sialidase-3 (Homo sapiens, UniProt Q9UQ49); assay: Inhibition of human NEU3 expressed in HEK293 cells
T1 sequence (Q9UQ49 whole entry): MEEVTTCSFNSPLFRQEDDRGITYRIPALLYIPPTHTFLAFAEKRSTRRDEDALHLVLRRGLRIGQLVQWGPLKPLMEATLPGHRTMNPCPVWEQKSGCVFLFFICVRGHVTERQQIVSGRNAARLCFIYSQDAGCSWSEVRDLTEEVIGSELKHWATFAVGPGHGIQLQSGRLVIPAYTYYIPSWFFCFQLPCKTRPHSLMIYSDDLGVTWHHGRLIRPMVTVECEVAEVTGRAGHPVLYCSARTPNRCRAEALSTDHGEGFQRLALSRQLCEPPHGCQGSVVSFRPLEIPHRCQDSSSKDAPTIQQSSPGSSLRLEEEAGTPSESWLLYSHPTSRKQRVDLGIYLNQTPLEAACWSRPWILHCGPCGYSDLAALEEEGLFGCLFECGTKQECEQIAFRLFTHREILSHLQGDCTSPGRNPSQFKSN
Outline: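 Enzyme source: homogenates of HEK-293 cells transiently transfected with full-length human NEU3 cDNA. Substrate: mixed gangliosides. One unit (nmol/h) of enzyme incubated 30–60 min. Four test concentrations (0.05, 0.1, 0.5, 1). IC50 derived by non-linear regression of concentration–inhibition curves.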

Sialidase-4 = target: T2, Sialidase-4 (Homo sapiens, UniProt Q8WWR8); assay: Inhibition of human NEU4 expressed in HEK293 cells
T2 sequence (Q8WWR8 whole entry): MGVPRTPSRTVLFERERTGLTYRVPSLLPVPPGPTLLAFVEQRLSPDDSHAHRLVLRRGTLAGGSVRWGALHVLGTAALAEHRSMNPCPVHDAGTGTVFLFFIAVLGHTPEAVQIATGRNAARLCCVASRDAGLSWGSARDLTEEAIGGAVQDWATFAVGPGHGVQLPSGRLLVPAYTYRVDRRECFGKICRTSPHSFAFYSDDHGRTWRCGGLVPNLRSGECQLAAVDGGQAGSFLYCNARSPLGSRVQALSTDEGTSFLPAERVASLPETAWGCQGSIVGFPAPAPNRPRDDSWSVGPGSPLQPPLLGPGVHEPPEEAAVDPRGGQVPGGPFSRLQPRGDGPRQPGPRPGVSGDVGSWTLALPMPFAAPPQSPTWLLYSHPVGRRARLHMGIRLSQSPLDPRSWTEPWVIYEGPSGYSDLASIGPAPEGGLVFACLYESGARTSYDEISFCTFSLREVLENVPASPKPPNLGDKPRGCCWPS
Outline: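 Human NEU4 (full-length cDNA) transiently expressed in HEK-293 cells, with cell homogenates as the enzyme source. Substrate: 4MU-NeuAc. One unit (nmol/h) of enzyme incubated 30–60 min. Four concentrations tested (0.05, 0.1, 0.5, 1). IC50 derived by non-linear regression of concentration–inhibition curves.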

SMILES | IC50 (Sialidase-1) [µM] | IC50 (Sialidase-3) [µM] | IC50 (Sialidase-4) [µM]
CCCC(=O)NC[C@H](O)[C@H](O)[C@@H]1OC(C(=O)O)=C[C@H](O)[C@H]1NC(C)=O | 32 | > 1000 | –
CC(=O)N[C@H]1[C@H]([C@@H](O)[C@@H](O)CNC(=O)CC(C)C)OC(C(=O)O)=C[C@@H]1O | 565 | > 1000 | > 1000
CC(=O)N[C@H]1[C@H]([C@@H](O)[C@@H](O)CNC(=O)C(C)C)OC(C(=O)O)=C[C@@H]1O | – | > 1000 | > 1000
CCCCC(=O)NC[C@H](O)[C@H](O)[C@@H]1OC(C(=O)O)=C[C@H](O)[C@H]1NC(C)=O | – | – | > 1000
CC(=O)N[C@H]1[C@H]([C@@H](O)[C@@H](O)CNC(=O)C(C)(C)C)OC(C(=O)O)=C[C@@H]1O | > 1000 | > 1000 | > 1000
CC(=O)N[C@H]1[C@H]([C@@H](O)[C@@H](O)CNC(=O)c2ccccc2)OC(C(=O)O)=C[C@@H]1O | 13 | 320 | 810
CC(=O)N[C@H]1[C@H]([C@@H](O)[C@@H](O)CNC(=O)C2CCCC2)OC(C(=O)O)=C[C@@H]1O | 135 | > 1000 | > 1000
CC(=O)N[C@H]1[C@H]([C@@H](O)[C@@H](O)CNC(=O)C2CC2)OC(C(=O)O)=C[C@@H]1O | 680 | > 1000 | 825
CC(=O)NC[C@H](O)[C@H](O)[C@@H]1OC(C(=O)O)=C[C@H](O)[C@H]1NC(C)=O | 58 | > 1000 | 580
CCC(C)CC(=O)NC[C@H](O)[C@H](O)[C@@H]1OC(C(=O)O)=C[C@H](O)[C@H]1NC(C)=O (stereo partly specified) | > 1000 | > 1000 | > 1000
